The source made the active and inactive calls. The rule behind the calls is not given here.
Key:
Mus musculus [1] = test: Neuroprotective activity in wild type C57BL/J6 mouse assessed as survival of newborn hippocampal neurons at 10 uM, icv administered for 7 days by BrdU staining-based immunohistochemical analysis relative to vehicle-treated control; assay type: functional, organism-based
In short: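 Adult (12 week old) C57BL/J6 mice, environmentally deprived; compound infused via osmotic minipump into left lateral ventricle at 0.5 μL/h for 7 days. BrdU IP 50 mg kg–1 day–1 for 6 days during infusion; perfusion 24 h after last BrdU. BrdU+ cells in SGZ/dentate gyrus of contralateral hemisphere counted in every fifth 40 μm section, normalized to dentate gyrus volume; mean ± SEM.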

Mus musculus [2] = test: Toxicity in C57Bl/6 mouse assessed as effect on behavior up to 40 mg/kg/day, ip bid administered for 21 days; assay type: organism-based; set-up: route intraperitoneal; settings: in vivo, 504 h
Translocator protein = Translocator protein (Homo sapiens, UniProt P30536); test: Inhibition of TSPO (unknown origin)
Mus musculus [3] = test: Neuroprotective activity in substantia nigra of C57Bl/6 mouse neurogenesis model assessed as protection from MPTP-induced cell death in mature neurons at 10 mg/kg/day, ip bid administered for 21 days by immunohistochemical analysis relative to vehicle-treated control; assay type: functional; settings: route intraperitoneal
In short: (§1)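 MPTP model in adult male C57Bl/6 mice, individually housed 1 week. MPTP free base 30 mg/kg/day IP for 5 days. From day 6 (24 h after the last MPTP dose), compound or vehicle given IP twice daily for 21 days. Mice were then perfused with 4% paraformaldehyde. SNc sectioned at 30 μm intervals and every fourth section stained for TH (DAB, hematoxylin counterstain). TH+ cells counted blinded; mean ± SEM, compared with vehicle + MPTP.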

Mus musculus [4] = test: Toxicity in C57Bl/6 mouse assessed as effect on weight up to 40 mg/kg/day, ip bid administered for 21 days; assay type: organism-based; set-up: route intraperitoneal; settings: in vivo, 504 h
Mus musculus [5] = test: Toxicity in C57Bl/6 mouse assessed as effect on appearance up to 40 mg/kg/day, ip bid administered for 21 days; assay type: organism-based; set-up: route intraperitoneal; settings: in vivo, 504 h
Mus musculus [6] = test: Neuroprotective activity in substantia nigra of C57Bl/6 mouse neurogenesis model assessed as protection from MPTP-induced cell death in mature neurons at 5 mg/kg/day, ip bid administered for 21 days by immunohistochemical analysis relative to vehicle-treated control; assay type: functional, organism-based; in short: as §1

Translocator protein, sequence (P30536 whole entry): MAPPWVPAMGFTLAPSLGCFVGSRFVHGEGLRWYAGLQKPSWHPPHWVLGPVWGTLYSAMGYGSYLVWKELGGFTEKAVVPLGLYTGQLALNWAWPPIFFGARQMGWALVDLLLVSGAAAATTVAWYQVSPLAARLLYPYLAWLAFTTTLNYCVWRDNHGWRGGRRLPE

NCC(O)Cn1c2ccc(Br)cc2c2cc(Br)ccc21 (stereo not given)
Activity (Mus musculus [1]): Active

COc1cccc(NCC(O)Cn2c3ccc(Br)cc3c3cc(Br)ccc32)n1 (stereo not given)
Activity (Mus musculus [1]): Active

COc1cccc(NCC(F)Cn2c3ccc(Br)cc3c3cc(Br)ccc32)c1 (stereo not given)
Activity (Mus musculus [2]): Non-toxic | IC50 (Translocator protein): 2 µM | Activity (Mus musculus [1]): Active | Activity (Mus musculus [3]): 75% | Activity (Mus musculus [4]): Non-toxic | Activity (Mus musculus [5]): Non-toxic | Activity (Mus musculus [6]): Active

[N-]=[N+]=NCC(F)Cn1c2ccc(Br)cc2c2cc(Br)ccc21 (stereo not given)
Activity (Mus musculus [1]): inactive

Reference: ChEMBL document CHEMBL3259666, “Discovery of a neuroprotective chemical, (S)-N-(3-(3,6-dibromo-9H-carbazol-9-yl)-2-fluoropropyl)-6-methoxypyridin-2-amine [(-)-P7C3-S243], with improved druglike properties” (J Med Chem, 2014)
